{
  "source": "ChEMBL document CHEMBL5705886",
  "about": "“GSK1070916, a potent Aurora B/C kinase inhibitor with broad antitumor activity in tissue culture cells and human tumor xenograft models” (Mol Cancer Ther, 2009)",
  "key": {"SU-DHL-16": {"tested_on": "SU-DHL-16", "test": "Antiproliferative activity against human SU-DHL-16 cells assessed as inhibition of cell viability measured for 6 to 7 days by cell titer glo assay", "assay_type": "functional, cell-based", "how_it_was_run": "(§1)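 Cells seeded in recommended growth medium, held overnight at 37°C in 5% CO2, then exposed to serial dilutions of inhibitor for 6–7 d. A time-zero plate was read with CellTiter-Glo at dosing. Luminescent viability read at the end. No-cell wells subtracted as background, data expressed as percent of DMSO control.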"}, "K562 [1]": {"tested_on": "K562", "test": "Antitumor activity in human K562 cells xenografted in SCID mouse assessed as reduction in tumor growth at 100 mg/kg, ip administered once daily for 5 consecutive days with 2 days off scheduled for 3 cycles measured upto 60 days", "assay_type": "functional, organism-based", "conditions": "time 60.0 day"}, "Rec1": {"tested_on": "Rec1", "test": "Antiproliferative activity against human REC1 cells assessed as inhibition of cell viability measured for 6 to 7 days by cell titer glo assay", "assay_type": "functional, cell-based", "how_it_was_run": "as §1"}, "OVCAR-8": {"tested_on": "OVCAR-8", "test": "Antiproliferative activity against human OVCAR-8 cells assessed as inhibition of cell viability measured for 6 to 7 days by cell titer glo assay", "assay_type": "functional, cell-based", "how_it_was_run": "as §1"}, "JVM-3": {"tested_on": "JVM-3", "test": "Antiproliferative activity against human JVM-3 cells assessed as inhibition of cell viability measured for 6 to 7 days by cell titer glo assay", "assay_type": "functional, cell-based", "how_it_was_run": "(§2)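 Cells seeded in recommended growth medium, incubated overnight at 37°C in 5% CO2, then exposed to serial dilutions of inhibitor for 6–7 d. A parallel plate was read with CellTiter-Glo at compound addition as a T=0 value. The luminescent viability readout had no-cell background subtracted and was expressed as % of DMSO control.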"}, "COLO 205": {"tested_on": "COLO 205", "test": "Induction of apoptosis in human COLO 205 cells assessed as PARP cleavage at 10 nmol/L incubated for 24 hrs by Western blot analysis", "assay_type": "functional, cell-based"}, "Jurkat": {"tested_on": "Jurkat", "test": "Antiproliferative activity against human Jurkat cells assessed as inhibition of cell viability measured for 6 to 7 days by cell titer glo assay", "assay_type": "functional, cell-based", "how_it_was_run": "as §2"}, "BXPC-3": {"tested_on": "BXPC-3", "test": "Antiproliferative activity against human BXPC-3 cells assessed as inhibition of cell viability measured for 6 to 7 days by cell titer glo assay", "assay_type": "functional, cell-based", "how_it_was_run": "(§3)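 Tumor lines plated in recommended growth media, overnight at 37°C, 5% CO2, then given serial dilutions; a T=0 plate read with CellTiter-Glo at dosing. After 6–7 d of exposure, viability read by CellTiter-Glo luminescence. No-cell wells subtracted, data expressed as % of DMSO control.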"}, "[2]": {"test": "Antiproliferative activity against human PLB-985 cells assessed as inhibition of cell viability measured for 6 to 7 days by cell titer glo assay", "assay_type": "functional, cell-based", "how_it_was_run": "as §1"}, "COLO 201": {"tested_on": "COLO 201", "test": "Antiproliferative activity against human COLO201 cells assessed as inhibition of cell viability measured for 6 to 7 days by cell titer glo assay", "assay_type": "functional, cell-based", "how_it_was_run": "as §3"}, "OCI-LY19": {"tested_on": "OCI-LY19", "test": "Antiproliferative activity against human OCILY19 cells assessed as inhibition of cell viability measured for 6 to 7 days by cell titer glo assay", "assay_type": "functional, cell-based", "how_it_was_run": "as §1"}, "MOLT-16": {"tested_on": "MOLT-16", "test": "Antiproliferative activity against human MOLT-16 cells assessed as inhibition of cell viability measured for 6 to 7 days by cell titer glo assay", "assay_type": "functional, cell-based", "how_it_was_run": "as §2"}, "786-0": {"tested_on": "786-0", "test": "Antiproliferative activity against human 786-0 cells assessed as inhibition of cell viability measured for 6 to 7 days by cell titer glo assay", "assay_type": "functional, cell-based", "how_it_was_run": "as §3"}, "HCT-116": {"tested_on": "HCT-116", "test": "Antiproliferative activity against human HCT-116 cells assessed as inhibition of cell viability measured for 6 to 7 days by cell titer glo assay", "assay_type": "functional, cell-based", "how_it_was_run": "as §3"}, "Farage": {"tested_on": "Farage", "test": "Antiproliferative activity against human Farage cells assessed as inhibition of cell viability measured for 6 to 7 days by cell titer glo assay", "assay_type": "functional, cell-based", "how_it_was_run": "as §3"}, "HCT-8": {"tested_on": "HCT-8", "test": "Antiproliferative activity against human HCT-8 cells assessed as inhibition of cell viability measured for 6 to 7 days by cell titer glo assay", "assay_type": "functional, cell-based", "how_it_was_run": "as §3"}, "[3]": {"test": "Antiproliferative activity against human HS-Sultan cells assessed as inhibition of cell viability measured for 6 to 7 days by cell titer glo assay", "assay_type": "functional, cell-based", "how_it_was_run": "as §2"}, "HL-60 [4]": {"tested_on": "HL-60", "test": "Antitumor activity in human HL-60 cells xenografted in SCID mouse assessed as median survival time at 25 mg/kg, ip administered once daily for 5 consecutive days with 2 days off scheduled for 2 cycles measured upto 120 days", "assay_type": "functional", "conditions": "time <= 120 day"}, "JM1": {"tested_on": "JM1", "test": "Antiproliferative activity against human JM1 cells assessed as inhibition of cell viability measured for 6 to 7 days by cell titer glo assay", "assay_type": "functional, cell-based", "how_it_was_run": "as §2"}, "EB-3": {"tested_on": "EB-3", "test": "Antiproliferative activity against human EB-3 cells assessed as inhibition of cell viability measured for 6 to 7 days by cell titer glo assay", "assay_type": "functional, cell-based", "how_it_was_run": "as §3"}, "K562 [5]": {"tested_on": "K562", "test": "Antiproliferative activity against human K562 cells assessed as inhibition of cell viability measured for 6 to 7 days by cell titer glo assay", "assay_type": "functional, cell-based", "how_it_was_run": "as §2"}, "HL-60 [6]": {"tested_on": "HL-60", "test": "Antitumor activity in human HL-60 cells xenografted in SCID mouse assessed as reduction in tumor growth at 100 mg/kg, ip administered once daily for 5 consecutive days with 2 days off scheduled for 2 cycles measured upto 60 days", "assay_type": "functional, organism-based", "conditions": "time 60.0 day"}, "Raji": {"tested_on": "Raji", "test": "Antiproliferative activity against human Raji cells assessed as inhibition of cell viability measured for 6 to 7 days by cell titer glo assay", "assay_type": "functional, cell-based", "how_it_was_run": "as §1"}, "MOLT-4": {"tested_on": "MOLT-4", "test": "Antiproliferative activity against human MOLT-4 cells assessed as inhibition of cell viability measured for 6 to 7 days by cell titer glo assay", "assay_type": "functional, cell-based", "how_it_was_run": "as §2"}, "ST486": {"tested_on": "ST486", "test": "Antiproliferative activity against human ST486 cells assessed as inhibition of cell viability measured for 6 to 7 days by cell titer glo assay", "assay_type": "functional, cell-based", "how_it_was_run": "as §1"}, "NCI-H1155": {"tested_on": "NCI-H1155", "test": "Antiproliferative activity against human NCI-H1155 cells assessed as inhibition of cell viability measured for 6 to 7 days by cell titer glo assay", "assay_type": "functional, cell-based", "how_it_was_run": "as §2"}, "NC-37": {"tested_on": "NC-37", "test": "Antiproliferative activity against human NC-37 cells assessed as inhibition of cell viability measured for 6 to 7 days by cell titer glo assay", "assay_type": "functional, cell-based", "how_it_was_run": "as §2"}, "A549": {"tested_on": "A549", "test": "Effect on cell cycle distribution in human A549 cells assessed as increase in >4N DNA content at 2 to 5000 nM incubated for 24 to 72 hrs by flow cytometry based analysis", "assay_type": "functional", "conditions": "dose 2-5000 nM, time 24-72 hrs"}, "[7]": {"test": "Toxicity in SCID nude mouse xenografted with human MCF7 cells assessed as drug tolerance at 50 to 100 mg/kg, ip administered once daily for 5 consecutive days with 2 days off scheduled for 3 cycles measured upto 60 days", "assay_type": "organism-based", "conditions": "in vivo, 1440 h, dose 50-100 mg/kg, time < 60 day"}, "[8]": {"test": "Antiproliferative activity against human EM-3 cells assessed as inhibition of cell viability measured for 6 to 7 days by cell titer glo assay", "assay_type": "functional, cell-based", "how_it_was_run": "as §3"}, "DU-145": {"tested_on": "DU-145", "test": "Antiproliferative activity against human DU-145 cells assessed as inhibition of cell viability measured for 6 to 7 days by cell titer glo assay", "assay_type": "functional, cell-based", "how_it_was_run": "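Cells plated in recommended growth medium, held overnight at 37°C in 5% CO2, then given serial dilutions of inhibitor; a T=0 set read with CellTiter-Glo at dosing. Luminescent viability read after 6–7 d exposure.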"}, "[9]": {"test": "Antiproliferative activity against human RKOE6 cells assessed as inhibition of cell viability measured for 6 to 7 days by cell titer glo assay", "assay_type": "functional, cell-based", "how_it_was_run": "as §1"}, "ASPC1": {"tested_on": "ASPC1", "test": "Antiproliferative activity against human ASPC1 cells assessed as inhibition of cell viability measured for 6 to 7 days by cell titer glo assay", "assay_type": "functional, cell-based", "how_it_was_run": "as §3"}, "HL-60 [10]": {"tested_on": "HL-60", "test": "Antiproliferative activity against human HL-60 cells assessed as inhibition of cell viability measured for 6 to 7 days by cell titer glo assay", "assay_type": "functional, cell-based", "how_it_was_run": "as §2"}, "LoVo": {"tested_on": "LoVo", "test": "Antiproliferative activity against human LoVo cells assessed as inhibition of cell viability measured for 6 to 7 days by cell titer glo assay", "assay_type": "functional, cell-based", "how_it_was_run": "as §2"}},
  "note": "Activity calls are given as the source filed them. The rule behind the calls is not given here.",
  "data": [
    {"smiles": "CCn1cc(-c2ccnc3[nH]c(-c4cccc(CN(C)C)c4)cc23)c(-c2ccc(NC(=O)N(C)C)cc2)n1", "note": "[GSK-1070916]", "values": [
      {"measurement": "EC50", "setting": "SU-DHL-16", "result": 4, "unit": "nM"},
      {"measurement": "Activity", "setting": "K562 [1]", "result": "Active"},
      {"measurement": "EC50", "setting": "Rec1", "result": 77, "unit": "nM"},
      {"measurement": "EC50", "setting": "OVCAR-8", "result": 30, "unit": "nM"},
      {"measurement": "EC50", "setting": "JVM-3", "result": 2, "unit": "nM"},
      {"measurement": "Activity", "setting": "COLO 205", "result": "Active"},
      {"measurement": "EC50", "setting": "Jurkat", "result": 3, "unit": "nM"},
      {"measurement": "EC50", "setting": "BXPC-3", "result": 3, "unit": "nM"},
      {"measurement": "EC50", "setting": "[2]", "result": 1, "unit": "nM"},
      {"measurement": "EC50", "setting": "COLO 201", "result": 2, "unit": "nM"},
      {"measurement": "EC50", "setting": "OCI-LY19", "result": 4, "unit": "nM"},
      {"measurement": "EC50", "setting": "MOLT-16", "result": 3, "unit": "nM"},
      {"measurement": "EC50", "setting": "786-0", "result": 57, "unit": "nM"},
      {"measurement": "EC50", "setting": "HCT-116", "result": 8, "unit": "nM"},
      {"measurement": "EC50", "setting": "Farage", "result": 7, "unit": "nM"},
      {"measurement": "EC50", "setting": "HCT-8", "result": 38, "unit": "nM"},
      {"measurement": "EC50", "setting": "[3]", "result": 14, "unit": "nM"},
      {"measurement": "MST", "setting": "HL-60 [4]", "result": 57, "unit": "days"},
      {"measurement": "EC50", "setting": "JM1", "result": 7, "unit": "nM"},
      {"measurement": "EC50", "setting": "EB-3", "result": 7, "unit": "nM"},
      {"measurement": "EC50", "setting": "K562 [5]", "result": 13, "unit": "nM"},
      {"measurement": "Activity", "setting": "HL-60 [6]", "result": "Active"},
      {"measurement": "EC50", "setting": "Raji", "result": 3, "unit": "nM"},
      {"measurement": "EC50", "setting": "MOLT-4", "result": 3, "unit": "nM"},
      {"measurement": "EC50", "setting": "ST486", "result": 2, "unit": "nM"},
      {"measurement": "EC50", "setting": "NCI-H1155", "result": 40, "unit": "nM"},
      {"measurement": "EC50", "setting": "NC-37", "result": 7, "unit": "nM"},
      {"measurement": "Activity", "setting": "A549", "result": "Active"},
      {"measurement": "Activity", "setting": "[7]", "result": "Toxic"},
      {"measurement": "EC50", "setting": "[8]", "result": 4, "unit": "nM"},
      {"measurement": "EC50", "setting": "DU-145", "result": 15, "unit": "nM"},
      {"measurement": "EC50", "setting": "[9]", "result": 7, "unit": "nM"},
      {"measurement": "EC50", "setting": "ASPC1", "result": 2, "unit": "nM"},
      {"measurement": "EC50", "setting": "HL-60 [10]", "result": 10, "unit": "nM"},
      {"measurement": "EC50", "setting": "LoVo", "result": 7, "unit": "nM"}
    ]}
  ]
}
